From ChEMBL document CHEMBL4808239, “Challenges of short substrate analogues as SARS-CoV-2 main protease inhibitors” (Bioorg Med Chem Lett, 2021) come the findings set out here.

The target of assay [1] is Replicase polyprotein 1ab (Severe acute respiratory syndrome coronavirus 2, UniProt P0DTD1). Nature of the assay: Inhibition of SARS CoV-2 main protease using DABCYL-KTSAVLQ1SGFRKM-E(EDANS)-NH2 as substrate by FRET based assay.
Assay [2] concerns the target Replicase polyprotein 1ab (Severe acute respiratory syndrome coronavirus 2) (UniProt P0DTD1). Nature of the assay: Binding affinity to SARS CoV-2 15N/2H-labeled main protease assessed as chemical pertubations at 100 uM by 15HSQC-NMR spectrum analysis. The gist of the method: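 Wild-type main protease, ¹⁵N/²H-labelled, expressed with His6 tag, Ni-NTA purified and tag-cleaved. [¹⁵N,¹H]-HSQC spectra recorded at 25 °C (600/800 MHz) with and without compound and overlaid to look for chemical shift changes.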

Structures are written as SMILES. pIC50: −log10 of the molar value. The source made the active and inactive calls. The calls are words filed in the database; no cut-off is given here. Starred links: 1 amine or outer side, 2 acyl side, 3 side chain; linkers in the order of their positions; H or OH if unused. Non-standard residues stand in square brackets, D forms with d. Residues, ends and D or L forms follow the SMILES beside them. X1 = N#Cc1cc(C[C@H](N[*:1])C(=O)[*:2])ccn1; Tle = CC(C)(C)[C@H](N)C(=O)O; Thz = O=C(O)[C@@H]1CSCN1; Abu = CC[C@H](N)C(=O)O

As a reminder, the pIC50 is −log10 of the IC50, conventionally taken in molar units. Read a high pIC50 as a low IC50. As for `CC(C)C[C@@H]1NC(=O)[C@H](C(C)C)NC(=O)[C@H](C(C)C)NC(=O)[C@@H]2CSC(=N2)c2cc(ccn2)C[C@@H](C(N)=O)NC(=O)[C@H](CCC(=O)O)NC1=O`, the pIC50 in assay [1] was less than 4.00.
For the compound `CC(C)C[C@@H]1NC(=O)[C@H](C(C)C)NC(=O)[C@H](C)NC(=O)[C@H](C)NC(=O)[C@@H]2CSC(=N2)c2cc(ccn2)C[C@@H](C(N)=O)NC(=O)[C@H](C)NC(=O)[C@H](CCC(N)=O)NC1=O`, the outcome in assay [2] was inactive.
Consider `CC(C)C[C@@H]1NC(=O)[C@H](C(C)C)NC(=O)[C@H](C)NC(=O)[C@H](C)NC(=O)[C@@H]2CSC(=N2)c2cc(ccn2)C[C@@H](C(N)=O)NC(=O)[C@H](C)NC(=O)[C@H](CC(N)=O)NC1=O`, for which the pIC50 in assay [1] was less than 4.00.
The same measure, in the same setting: next, `CC[C@H](NC(C)=O)C(=O)N[C@H](C(=O)N[C@@H](CC(C)C)C(=O)N[C@@H](CCC(N)=O)C(N)=O)C(C)(C)C` (Ac-[Abu][Tle]LQ-NH2): less than 4.00.
Same read-out and setting: next, `CC(C)C[C@H](NC(=O)[C@@H](NC(=O)[C@H](C)NC(=O)[C@H](C)NC(=O)[C@@H]1CSCN1)C(C)C)C(=O)N[C@@H](CCC(N)=O)C(=O)N[C@@H](C)C(=O)N[C@@H](Cc1ccnc(C#N)c1)C(N)=O` (H-[Thz]AAVLQA[X1]-NH2): less than 4.00.
Take `CC(C)C[C@@H]1NC(=O)[C@H](C(C)C)NC(=O)[C@H](C(C)C)NC(=O)[C@@H]2CSC(=N2)c2cc(ccn2)C[C@@H](C(N)=O)NC(=O)[C@H](CCC(N)=O)NC1=O`: the outcome in assay [2] was inactive.
Take `CC(C)C[C@@H]1NC(=O)[C@H](CCCNC(=N)N)NC(=O)[C@H](C)NC(=O)[C@@H]2CSC(=N2)c2cc(ccn2)C[C@@H](C(N)=O)NC(=O)[C@H](CCC(=O)O)NC1=O`: the pIC50 in assay [1] is less than 4.00.
`CC(C)C[C@@H]1NC(=O)[C@H](C(C)C)NC(=O)[C@@H]2CSC(=N2)c2cc(ccn2)C[C@@H](C(N)=O)NC(=O)[C@H](CO)NC(=O)[C@H](CCC(N)=O)NC1=O` showed a pIC50 in assay [1] of less than 4.00.
